Calls of active or inactive are those of the source. No cut-off for these calls is given here. Bounds are passed on as bounds.

Usually inhibition stands for the drop in the measured response relative to a control, in per cent. By IC50 is commonly meant the midpoint of a concentration-inhibition curve.

Series [1] addresses T1, Prostaglandin G/H synthase 1 (Ovis aries) (UniProt P05979).
T1 sequence (whole entry): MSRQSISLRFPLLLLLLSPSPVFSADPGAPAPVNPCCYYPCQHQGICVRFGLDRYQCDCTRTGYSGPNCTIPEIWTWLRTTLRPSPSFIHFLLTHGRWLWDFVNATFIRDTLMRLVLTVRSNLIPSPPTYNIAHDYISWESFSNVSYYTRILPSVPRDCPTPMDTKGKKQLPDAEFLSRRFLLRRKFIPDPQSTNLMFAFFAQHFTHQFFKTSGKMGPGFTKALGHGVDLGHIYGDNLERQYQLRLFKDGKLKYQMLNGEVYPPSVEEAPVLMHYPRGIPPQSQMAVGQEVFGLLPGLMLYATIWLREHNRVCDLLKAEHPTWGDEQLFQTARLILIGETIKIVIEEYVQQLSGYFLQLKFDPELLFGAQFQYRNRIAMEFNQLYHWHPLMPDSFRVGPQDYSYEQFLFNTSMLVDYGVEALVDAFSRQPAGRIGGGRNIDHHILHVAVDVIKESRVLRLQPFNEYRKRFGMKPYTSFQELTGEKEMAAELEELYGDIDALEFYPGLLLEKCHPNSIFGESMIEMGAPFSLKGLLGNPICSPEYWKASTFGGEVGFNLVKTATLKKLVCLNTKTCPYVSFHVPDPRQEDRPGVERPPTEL
Nature of the series: Inhibition of ovine COX-1 assessed as inhibition of PGH2 production using arachidonic acid as substrate at 50 uM by TMPD oxidation based colorimetric assay. A digest of the protocol: (§1)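 Ovine COX-1 and COX-2 tested with a commercial colorimetric COX inhibitor screening kit, run per the manufacturer's protocol. The kit reads the enzyme's peroxidase activity. Compounds screened as percent inhibition at a single 50 µM concentration.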

Series [2] deals with T2, Prostaglandin G/H synthase 2 (Ovis aries) (UniProt P79208).
T2 sequence (whole entry): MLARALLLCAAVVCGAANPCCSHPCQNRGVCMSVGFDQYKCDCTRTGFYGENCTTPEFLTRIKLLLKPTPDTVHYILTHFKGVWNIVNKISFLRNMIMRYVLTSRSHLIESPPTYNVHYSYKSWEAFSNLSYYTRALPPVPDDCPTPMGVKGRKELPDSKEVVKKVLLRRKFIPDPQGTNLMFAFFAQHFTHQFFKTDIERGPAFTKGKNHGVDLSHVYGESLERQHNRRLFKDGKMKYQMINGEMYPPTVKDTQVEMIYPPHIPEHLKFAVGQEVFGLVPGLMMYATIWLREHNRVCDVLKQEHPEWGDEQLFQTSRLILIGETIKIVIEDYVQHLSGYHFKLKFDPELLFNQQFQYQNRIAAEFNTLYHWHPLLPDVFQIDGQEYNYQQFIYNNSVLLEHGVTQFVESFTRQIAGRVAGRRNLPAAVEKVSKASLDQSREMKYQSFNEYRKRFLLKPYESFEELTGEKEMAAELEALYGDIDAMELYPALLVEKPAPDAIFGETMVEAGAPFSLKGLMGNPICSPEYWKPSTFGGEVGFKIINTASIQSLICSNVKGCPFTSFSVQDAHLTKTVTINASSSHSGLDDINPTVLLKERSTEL
Briefly: Inhibition of ovine COX-2 assessed as inhibition of PGH2 production using arachidonic acid as substrate at 50 uM by TMPD oxidation based colorimetric assay. A digest of the protocol: as §1

A further series relates to MCF7. Nature of the series: Antiproliferative activity against human MCF7 cells assessed as cell growth inhibition after 48 hrs by MTT assay. To be noted: mcf7, 48 h. It is filed as cell-based. A digest of the protocol:
(§2)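 MTT read-out of growth after 48 h. After the drug incubation, MTT was added at 0.5 mg/mL for 3 h at 37 °C. Supernatant was removed, formazan dissolved in DMSO, and absorbance read.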
In general terms: Formazan colour is commonly taken as a measure of viable cells.

The subject of the next series is SK-OV-3. Nature of the series: Antiproliferative activity against human SKOV3 cells assessed as cell growth inhibition after 48 hrs by MTT assay. To be noted: sk-ov-3, 48 h. It is filed as cell-based. A digest of the protocol:
as §2

The target of series [3] is T3, Prostaglandin G/H synthase 2 (Ovis aries, UniProt P79208).
T3 sequence (P79208 whole entry): T2 sequence (whole entry)
Nature of the series: Inhibition of ovine COX-2 assessed as inhibition of PGH2 production using arachidonic acid as substrate by TMPD oxidation based colorimetric assay.

The target of series [4] is T4, Prostaglandin G/H synthase 2 (Homo sapiens, UniProt P35354).
T4 sequence (P35354 whole entry): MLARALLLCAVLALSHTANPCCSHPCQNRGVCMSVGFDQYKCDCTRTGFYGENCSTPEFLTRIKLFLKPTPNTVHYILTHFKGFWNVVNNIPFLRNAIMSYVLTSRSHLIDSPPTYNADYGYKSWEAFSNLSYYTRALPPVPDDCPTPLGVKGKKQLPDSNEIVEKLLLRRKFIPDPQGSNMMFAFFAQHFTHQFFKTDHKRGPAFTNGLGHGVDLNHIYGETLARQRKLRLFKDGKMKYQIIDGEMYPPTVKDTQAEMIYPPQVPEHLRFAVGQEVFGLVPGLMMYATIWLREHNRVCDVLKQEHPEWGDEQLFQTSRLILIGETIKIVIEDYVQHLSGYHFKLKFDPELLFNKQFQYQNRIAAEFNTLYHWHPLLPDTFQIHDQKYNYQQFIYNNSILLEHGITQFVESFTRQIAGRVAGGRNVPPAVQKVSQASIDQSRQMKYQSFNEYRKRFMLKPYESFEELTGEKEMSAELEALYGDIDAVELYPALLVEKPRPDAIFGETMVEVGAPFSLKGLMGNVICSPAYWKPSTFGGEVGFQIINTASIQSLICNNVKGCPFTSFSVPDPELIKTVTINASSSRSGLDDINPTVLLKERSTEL
Nature of the series: Inhibition of LPS-induced COX2 in human whole blood assessed as reduction in […] levels by radioimmunoassay.

Turning to `COC(=O)Cc1onc(-c2ccc(Cl)o2)c1-c1ccccc1`, the inhibition in series [1] turned out to be 7%.
`COc1ccc(-c2nnn(-c3ccc(SC)cc3)c2C)cc1`: the inhibition result in series [2] and in series [1] was “inactive” in each case.
On to `COc1ccc(-n2nnc(-c3ccc(Cl)o3)c2C)cc1`, for which the inhibition entry in series [2] is “inactive”. In addition, the inhibition in series [1] amounted to 45%.
The corresponding values for `COc1ccc(-c2nnn(-c3ccc(S(C)(=O)=O)cc3)c2C)cc1` are “inactive” and 55%.
For `COc1ccc(-n2nnc(-c3ccc(N)cc3)c2C)cc1`, the Activity entry in the series with MCF7 and in the series on SK-OV-3 was “Non-toxic” each time. In series [2], the inhibition result was “inactive”. In addition, the inhibition in series [1] is 100%.
For `Cc1c(-c2ccccc2)nnn1-c1ccc(O)cc1`, the inhibition in series [2] amounted to 26%. Also, the inhibition result in series [1] is “inactive”.
As to `CSc1ccc(-n2nnc(-c3ccccc3)c2C)cc1`, in series [2], the inhibition was found to be 14%. Besides, in series [1], the inhibition result is “inactive”.
The like results for `COc1ccc(-n2nnc(-c3ccco3)c2C)cc1` were, in that order, “inactive” and “inactive”.
`COc1ccc(-n2nnc(-c3ccc(S(C)(=O)=O)cc3)c2C)cc1`: the inhibition entry in series [2] was “inactive”. Besides, in series [1], the inhibition turned out to be 20%.
The like results for `Cc1c(-c2ccccc2)nnn1-c1ccc(F)cc1` were, in that order, “inactive” and “inactive”.
As to `COc1ccc(-n2nc(C(F)(F)F)cc2-c2ccco2)cc1`, in series [2], the inhibition turned out to be 28%.
Regarding `Cc1c(-c2ccccc2)nnn1-c1ccc(S(C)(=O)=O)cc1`, the figures for the inhibition in series [2] and in series [1] were 20% and 21%, respectively.
`Clc1ccc(-c2noc(CBr)c2-c2ccccc2)o1`: the inhibition in series [1] turned out to be 37%.
For `COc1ccc(-c2noc(CC(=O)O)c2-c2ccc(OC)cc2)cc1` [MOFEZOLAC], the IC50 in series [3] was 440 nM.
Consider `COc1ccc(-c2nnn(-c3ccc(OC)cc3)c2C)cc1`, for which the inhibition result in series [2] was “inactive”. The inhibition in series [1] is 25%.
The corresponding values for `COc1ccc(-n2nnc(-c3ccccc3)c2C)cc1` are 35% and 26%.
The corresponding values for `Cc1c(-c2ccccc2)nnn1-c1ccc([N+](=O)[O-])cc1` are “inactive” and “inactive”.
As to `Cc1onc(-c2ccc(Cl)o2)c1-c1ccccc1`, in series [4], the IC50 is above 100000 nM. The inhibition in series [1] was determined as 89%.
As to `COc1ccc(-n2nnc(-c3ccc(SC)cc3)c2C)cc1`, the inhibition result in series [2] and in series [1] was “inactive” throughout.
As for `N#CCc1onc(-c2ccc(Cl)o2)c1-c1ccccc1`, the inhibition in series [1] worked out at 11%.
For the compound `Cc1c(-c2ccco2)nnn1-c1ccc([N+](=O)[O-])cc1`, the inhibition in series [2] came to 40%. Further, in series [1], the inhibition entry was “inactive”.
The corresponding values for `COc1ccc(-n2nnc(-c3ccc([N+](=O)[O-])cc3)c2C)cc1` are “inactive” and 20%.
Consider `Cc1c(-c2ccccc2)nnn1-c1ccc(N)cc1`, for which the Activity entry in the series on MCF7 and in the series with SK-OV-3 was “Non-toxic” throughout. The inhibition entry in series [2] is “inactive”. Further, in series [1], the inhibition came out at 56%.
Regarding `Cc1c(-c2ccccc2)nnn1-c1ccc(Cl)cc1`, the inhibition result in series [2] and in series [1] was “inactive” in each case.

Values taken from ChEMBL document CHEMBL3425409, “General role of the amino and methylsulfamoyl groups in selective cyclooxygenase(COX)-1 inhibition by 1,4-diaryl-1,2,3-triazoles and validation of a predictive pharmacometric PLS model” (Eur J Med Chem, 2015).
